Experimental data reported in ChEMBL document CHEMBL1154804, “Diterpenes, sesquiterpenes, and a sesquiterpene-coumarin conjugate from Jatropha integerrima” (J Nat Prod, 2009).
Values after ≈ are worked out from the molar mass of the structure shown. Active and inactive are the calls of the source. No cut-off for these calls is given here.

Tests used:
[1] = system: Mycobacterium tuberculosis; assay: Antitubercular activity against Mycobacterium tuberculosis H37Ra at 200 ug/ml after 4 days by microplate alamar blue assay; format: functional, organism-based
In short: (§1)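 M. tuberculosis H37Ra tested in an Alamar Blue microplate assay. Values are given as MIC in µg/mL. The highest level tested was 200 µg/mL.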

[2] = system: Plasmodium falciparum; assay: Antiplasmodial activity against multidrug-resistant Plasmodium falciparum K1 assessed as [3H]hypoxanthine incorporation after 24 hrs by microtiter plate scintillation counting; format: functional, organism-based
In short: (§2)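 K1 multidrug-resistant P. falciparum kept in continuous culture (Trager–Jensen). In vitro activity measured by a microculture radioisotope technique (Desjardins method). The highest level tested was 10 µg/mL.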

[3] = system: Vero; assay: Cytotoxicity against african green monkey Vero cells at 50 ug/ml by sulforhodamine B assay; format: cell-based; conditions: chlorocebus sabaeus
In short: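 African green monkey kidney fibroblasts (Vero) exposed to test material at 50 µg/mL; cell growth read by a colorimetric method (Skehan and coworkers).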

[4] = system: Plasmodium falciparum; assay: Antiplasmodial activity against multidrug-resistant Plasmodium falciparum K1 assessed as [3H]hypoxanthine incorporation at 10 ug/ml after 24 hrs by microtiter plate scintillation counting; format: functional, organism-based; in short: as §2
[5] = system: Vero; assay: Cytotoxicity against african green monkey Vero cells by sulforhodamine B assay; format: cell-based; conditions: chlorocebus sabaeus
In short: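 Vero cells were described as African green monkey kidney fibroblasts. Read-out was by the colorimetric method of Skehan and coworkers. Compounds were tested up to 50 µg/mL.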

[6] = system: Mycobacterium tuberculosis; assay: Antitubercular activity against Mycobacterium tuberculosis H37Ra after 4 days by microplate alamar blue assay; format: functional; conditions: 96 h; in short: as §1

Q: What does the source list for `C=C1CC[C@@H]2[C@H](c3c(C)c(O)c4c(c31)C(=O)[C@](C)(O)C4)C2(C)C`?
A: Activity [1]: inactive; IC50 [2]: 4.1 µg/mL; Activity [3]: Non-toxic

Q: For `C=C1CC[C@@H]2[C@H](c3c(C)c(O)c4c(c31)C(=O)[C@@](C)(O)C4)C2(C)C`, which Activity [1] is on record?
A: Its Activity is “inactive”.

Q: What about the Activity [4] of the same compound?
A: Its Activity is “inactive”.

Q: And the IC50 [5]?
A: The IC50 was 49.4 µg/mL (≈ 158 µM).

Q: How did the IC50 [2] turn out when `C[C@H]1[C@@H](O)O[C@@H]2O[C@@]3(C)CC[C@H]4[C@H](C)CC[C@@H]1[C@@]24OO3` [ARTENIMOL] was run?
A: Its IC50 is 4 nM.

Q: Which MIC [6] does the source give for `C=C(C)[C@@H]1CC[C@]23CO[C@@]4(OO2)C2=C(C(=O)C(C)=C[C@@H]1[C@@H]23)[C@H](O)[C@H]4C` [CANIOJANE] here?
A: Its MIC is 25 µg/mL (≈ 72.6 µM).

Q: What about the IC50 [2] of the same compound?
A: Its IC50 is 3.3 µg/mL.

Q: What about the IC50 [5] of the same compound?
A: The IC50 was 12.9 µg/mL (≈ 37.5 µM).

Q: With `Cc1c2ccncc2c(C)c2c1[nH]c1ccccc12` [ELLIPTECINE] as the compound, how does the IC50 [5] read?
A: Its IC50 is 0.7 µg/mL (≈ 2.84 µM).

Q: For `NNC(=O)c1ccncc1` [ISONIAZID], which MIC [6] is on record?
A: Its MIC is 0.1 µg/mL (≈ 0.729 µM).

Q: With `C=C1CC[C@@H]2[C@H](c3c(C)c(O)c4c(c31)C(=O)[C@@H](C)C4)C2(C)C` [JATROPHOLONE A] as the compound, how does the Activity [1] read?
A: The Activity was “inactive”.

Q: What about the IC50 [2] of the same compound?
A: The IC50 was 5.4 µg/mL.

Q: And the Activity [3]?
A: Its Activity is “Non-toxic”.

Q: Which results are given for `C=C1CC[C@@H]2[C@H](c3c(C)c(O)c4c(c31)C(=O)[C@H](C)C4)C2(C)C` [JATROPHOLONE B]?
A: Activity [1]: inactive; Activity [4]: inactive; Activity [3]: Non-toxic

Q: With `NC[C@H]1O[C@H](O[C@H]2[C@H](O)[C@@H](O[C@H]3O[C@H](CO)[C@@H](O)[C@H](N)[C@H]3O)[C@H](N)C[C@@H]2N)[C@H](O)[C@@H](O)[C@@H]1O` [KANAMYCIN] as the compound, how does the MIC [6] read?
A: Its MIC is 2.5 µg/mL (≈ 5.16 µM).
